Experimental data taken from ChEMBL document CHEMBL2086233, “D-proline-based peptidomimetic inhibitors of anthrax lethal factor” (Eur J Med Chem, 2012).

biological target: T1, Lethal factor (Bacillus anthracis) (UniProt P15917); assay: Inhibition of Bacillus anthracis lethal factor using protease substrate-2 assessed as release of p-nitroaniline at 10 uM measured for 10 mins by spectrophotometric assay
T1 sequence (whole entry): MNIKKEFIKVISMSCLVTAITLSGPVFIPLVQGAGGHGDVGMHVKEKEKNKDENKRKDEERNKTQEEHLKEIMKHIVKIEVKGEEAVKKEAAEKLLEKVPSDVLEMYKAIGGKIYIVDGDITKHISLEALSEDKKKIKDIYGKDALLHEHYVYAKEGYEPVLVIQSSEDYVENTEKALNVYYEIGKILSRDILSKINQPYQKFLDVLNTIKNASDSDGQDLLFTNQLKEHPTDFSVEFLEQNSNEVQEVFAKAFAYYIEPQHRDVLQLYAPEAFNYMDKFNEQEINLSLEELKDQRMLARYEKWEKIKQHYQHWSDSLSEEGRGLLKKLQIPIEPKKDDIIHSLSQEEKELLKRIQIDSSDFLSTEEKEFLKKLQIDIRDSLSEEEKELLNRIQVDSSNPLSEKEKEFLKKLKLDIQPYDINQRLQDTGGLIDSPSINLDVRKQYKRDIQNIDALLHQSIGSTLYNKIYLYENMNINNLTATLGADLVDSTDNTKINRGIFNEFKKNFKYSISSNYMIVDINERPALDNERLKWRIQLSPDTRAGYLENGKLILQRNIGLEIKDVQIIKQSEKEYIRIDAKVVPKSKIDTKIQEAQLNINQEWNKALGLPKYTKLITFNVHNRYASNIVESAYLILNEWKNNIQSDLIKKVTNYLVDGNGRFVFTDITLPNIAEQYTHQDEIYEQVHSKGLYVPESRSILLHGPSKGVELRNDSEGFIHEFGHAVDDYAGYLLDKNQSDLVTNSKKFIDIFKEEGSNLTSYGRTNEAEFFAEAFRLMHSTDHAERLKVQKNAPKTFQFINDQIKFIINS
Outline: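 Single fixed inhibitor concentration. A405 (p-nitroaniline release) followed 10 min after LF addition. % inhibition from initial velocity versus no-inhibitor control. Mean of three experiments.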

Structure (SMILES)	inhibition
O=C(/C=C/c1ccco1)N[C@H]1C[C@H](C(=O)NO)N(S(=O)(=O)c2ccc(Cl)c(Cl)c2)C1	22%
O=C(NO)[C@H]1C[C@H](OCc2ccccc2)CN1S(=O)(=O)c1ccc(Cl)c(Cl)c1	16%
O=C(N[C@H]1C[C@H](C(=O)NO)N(S(=O)(=O)c2ccc(Cl)c(Cl)c2)C1)c1cccs1	46%
COc1ccc(C(=O)N[C@H]2C[C@H](C(=O)NO)N(S(=O)(=O)c3ccc(Cl)c(Cl)c3)C2)c(OC)c1	11%
O=C(NO)[C@H]1C[C@@H](n2cc(-c3ccccc3)nn2)CN1S(=O)(=O)c1ccc(Cl)c(Cl)c1	8%
COc1ccc(C(=O)N[C@@H]2C[C@H](C(=O)NO)N(S(=O)(=O)c3ccc(Cl)c(Cl)c3)C2)c(OC)c1	65%
O=C(N[C@@H]1C[C@H](C(=O)NO)N(S(=O)(=O)c2ccc(Cl)c(Cl)c2)C1)c1cccs1	27%
O=C(NO)[C@H]1C[C@@H](OCc2ccccc2)CN1S(=O)(=O)c1ccc(Cl)c(Cl)c1	50%

biological target: T2, Lethal factor (Bacillus anthracis, UniProt P15917); assay: Inhibition of Bacillus anthracis lethal factor using protease substrate-2 assessed as release of p-nitroaniline measured for 10 mins by spectrophotometric assay
T2 sequence (P15917 whole entry): T1 sequence (whole entry)
Outline: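 10 nM LF with lethal factor protease substrate II (pNA-tagged peptide) in 250 mM Na2HPO4, 150 mM NaCl, pH 7.4, 25 °C. A405 followed 10 min after enzyme addition. Inhibitor at five concentrations starting at 500 nM. IC50 by non-linear regression of the dose-response data. Experiments repeated twice.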

Structure (SMILES)	IC50
O=C(NO)[C@H]1[C@@H](OCc2ccccc2)CCN1S(=O)(=O)c1ccc(Cl)cc1	1.7 µM
COc1ccc(C(=O)N[C@@H]2C[C@H](C(=O)NO)N(S(=O)(=O)c3ccc(Cl)c(Cl)c3)C2)c(OC)c1	2.1 µM
CCCCCCO[C@H]1CCN(S(=O)(=O)c2ccc(Cl)cc2)[C@H]1C(=O)NO	> 10 µM
O=C(NO)[C@H]1C[C@@H](OCc2ccccc2)CN1S(=O)(=O)c1ccc(Cl)c(Cl)c1	9.5 µM
O=C(NO)[C@H]1[C@@H](OCc2ccccc2)CCN1S(=O)(=O)c1ccc(Cl)c(Cl)c1	1.4 µM
